Results: ChEMBL document CHEMBL4393654, “Discovery and Early Clinical Development of an Inhibitor of 5-Lipoxygenase Activating Protein (AZD5718) for Treatment of Coronary Artery Disease” (J Med Chem, 2019)
Values belong to the molecule of their own block, whether it stands above or below them. Activity calls are given as the source filed them. The calls are words filed in the database; no cut-off is given here.

Assays:
[1] = Half life in rat at 2 umol/kg, iv; assay type: ADME; settings: in vivo
Cytochrome P450 [2] = experiment: Drug metabolism in human hepatocytes assessed as CYP450-mediated phase-2 glucuronidation/ketone reduction at 4 uM measured after 120 mins by LC-MS/MS analysis; assay type: ADME, cell-based, Hepatocyte; settings: 2 h
[3] = Volume of distribution at steady state in rat at 2 umol/kg, iv; assay type: ADME; settings: in vivo, read-out: Vdss
[4] = Oral bioavailability in rat at 2.8 umol/kg; assay type: ADME, organism-based; settings: in vivo
[5] = Clearance in rat at 2 umol/kg, iv; assay type: ADME; settings: in vivo
[6] = Oral bioavailability in Beagle dog at 4.2 umol/kg; assay type: ADME, organism-based, Canis lupus familiaris; settings: in vivo
[7] = Oral bioavailability in rat at 2 umol/kg; assay type: ADME, organism-based; settings: in vivo
[8] = Volume of distribution at steady state in Beagle dog at 1 umol/kg, iv; assay type: ADME, Canis lupus familiaris; settings: in vivo, read-out: Vdss
[9] = molecular target: T1, Arachidonate 5-lipoxygenase-activating protein (Homo sapiens) (UniProt P20292); experiment: Inhibition of FLAP in human whole blood assessed as reduction in calcium ionophore-stimulated LTB4 production preincubated for 4 hrs followed by calcium ionophore stimulation and measured after 20 mins by EIA; assay type: tissue-based
T1 sequence (whole entry): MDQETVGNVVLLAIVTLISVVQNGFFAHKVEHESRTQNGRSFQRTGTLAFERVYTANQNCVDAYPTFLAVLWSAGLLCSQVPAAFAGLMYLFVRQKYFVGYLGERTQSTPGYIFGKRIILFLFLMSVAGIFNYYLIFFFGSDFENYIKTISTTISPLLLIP
Method in brief: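 Fresh human whole blood was incubated with compound for 4 h, then stimulated with calcium ionophore, and LTB4 production was measured as the 5-LO pathway read-out. IC50 was also converted to a free value: IC50 × (Fu/100), where Fu = 100 − human plasma protein binding (%).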

HepG2 = experiment: Cytotoxicity against human HepG2 cells assessed as reduction in ATP depletion in presence of glucose/galactose; assay type: cell-based
Homo sapiens [10] = organism: Homo sapiens; experiment: Selectivity ratio of compound effect on activity at COX2 in human whole blood to IC50 for FLAP in human whole blood
Cytochrome P450 [11] = experiment: Drug metabolism in human hepatocytes assessed as CYP450-mediated oxidation at 4 uM measured after 120 mins by LC-MS/MS analysis; assay type: ADME, cell-based, Hepatocyte; settings: 2 h
Homo sapiens [12] = organism: Homo sapiens; experiment: Selectivity ratio of compound effect on activity at COX1 in human whole blood to IC50 for FLAP in human whole blood
[13] = molecular target: T2, Arachidonate 5-lipoxygenase-activating protein (Homo sapiens, UniProt P20292); experiment: Inhibition of [3H]MK0591 binding to human FLAP expressed in […] cell membranes measured after 60 to 80 mins by microbeta scintillation counting method
T2 sequence (P20292 whole entry): T1 sequence (whole entry)

[14] = Half life in Beagle dog at 1 umol/kg, iv; assay type: ADME, Canis lupus familiaris; settings: in vivo
THP-1 = experiment: Cytotoxicity against human THP1 cells assessed as reduction in cell viability measured after 48 hrs by resazurin assay; assay type: cell-based; settings: THP-1, 48 h
[15] = molecular target: Prostaglandin G/H synthase 1 (Homo sapiens) (UniProt P23219); experiment: Activity at COX1 in human whole blood assessed as effect on […] production by EIA; assay type: tissue-based
Chain of Prostaglandin G/H synthase 1 (Homo sapiens) (P23219 whole entry): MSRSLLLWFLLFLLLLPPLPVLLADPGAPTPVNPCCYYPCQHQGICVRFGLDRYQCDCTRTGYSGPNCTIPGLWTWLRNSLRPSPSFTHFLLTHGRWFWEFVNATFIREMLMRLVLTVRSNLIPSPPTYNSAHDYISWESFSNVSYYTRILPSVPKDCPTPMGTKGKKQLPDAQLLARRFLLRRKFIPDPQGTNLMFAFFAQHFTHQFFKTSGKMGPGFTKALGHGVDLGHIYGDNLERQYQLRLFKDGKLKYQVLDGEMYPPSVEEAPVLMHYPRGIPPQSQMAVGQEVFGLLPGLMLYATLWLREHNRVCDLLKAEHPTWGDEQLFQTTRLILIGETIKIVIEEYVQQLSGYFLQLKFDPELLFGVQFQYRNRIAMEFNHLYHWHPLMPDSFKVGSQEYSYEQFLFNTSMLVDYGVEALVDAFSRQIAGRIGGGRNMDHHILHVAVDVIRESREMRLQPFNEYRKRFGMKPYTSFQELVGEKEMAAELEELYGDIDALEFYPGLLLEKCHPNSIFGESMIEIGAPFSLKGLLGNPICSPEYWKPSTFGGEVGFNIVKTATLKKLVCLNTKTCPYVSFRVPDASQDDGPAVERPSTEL

[16] = molecular target: T3, Prostaglandin G/H synthase 2 (Homo sapiens) (UniProt P35354); experiment: Activity at COX2 in human whole blood assessed as effect on LPS-induced PGE2 production preincubated for 15 mins followed by LPS-stimulation and measured after overnight incubation by EIA; assay type: tissue-based
T3 sequence (whole entry): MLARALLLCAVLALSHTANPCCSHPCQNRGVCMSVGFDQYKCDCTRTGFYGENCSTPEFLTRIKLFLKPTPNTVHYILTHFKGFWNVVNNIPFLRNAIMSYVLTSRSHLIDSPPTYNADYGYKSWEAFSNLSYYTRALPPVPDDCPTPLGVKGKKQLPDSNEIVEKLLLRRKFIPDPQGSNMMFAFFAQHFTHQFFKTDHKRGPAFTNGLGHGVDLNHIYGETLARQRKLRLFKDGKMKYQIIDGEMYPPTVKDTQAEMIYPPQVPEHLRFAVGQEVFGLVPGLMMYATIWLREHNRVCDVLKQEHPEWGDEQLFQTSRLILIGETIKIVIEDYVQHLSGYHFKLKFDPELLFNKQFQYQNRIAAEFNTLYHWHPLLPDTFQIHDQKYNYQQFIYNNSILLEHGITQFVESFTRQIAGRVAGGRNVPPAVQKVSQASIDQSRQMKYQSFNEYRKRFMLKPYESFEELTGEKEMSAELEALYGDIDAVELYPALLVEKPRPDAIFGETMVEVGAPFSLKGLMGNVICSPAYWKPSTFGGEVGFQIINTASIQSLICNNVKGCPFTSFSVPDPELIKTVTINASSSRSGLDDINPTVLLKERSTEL

[17] = Clearance in Beagle dog at 1 umol/kg, iv; assay type: ADME, Canis lupus familiaris; settings: in vivo
[18] = Cardiotoxicity in conscious telemetered Beagle dog assessed as effect on lead 2 electrocardiogram at 0.5 to 30 mg/kg administered as single iv infusion for 2 hrs measured up to 48 hrs post dose by telemetry; assay type: toxicity, organism-based, Canis lupus familiaris; settings: in vivo
Method in brief: (§1)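 Conscious beagle dogs were given the compound by intravenous infusion. Infusion was set to reach a target plasma concentration 100-fold above the predicted free human Cmax at the therapeutic dose, and cardiovascular parameters were recorded.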

[19] = Cardiotoxicity in conscious telemetered Beagle dog assessed as effect on heart rate at 0.5 to 30 mg/kg administered as single iv infusion for 2 hrs measured up to 48 hrs post dose by telemetry; assay type: toxicity, organism-based, Canis lupus familiaris; settings: in vivo; method in brief: as §1
Bile salt export pump = Bile salt export pump (Homo sapiens, UniProt O95342); experiment: Inhibition of recombinant human BSEP expressed in baculovirus infected Sf21 insect cell vesicles assessed as reduction in NBD-taurocholate uptake by fluorescence assay; assay type: ADME
Chain of Bile salt export pump (O95342 whole entry): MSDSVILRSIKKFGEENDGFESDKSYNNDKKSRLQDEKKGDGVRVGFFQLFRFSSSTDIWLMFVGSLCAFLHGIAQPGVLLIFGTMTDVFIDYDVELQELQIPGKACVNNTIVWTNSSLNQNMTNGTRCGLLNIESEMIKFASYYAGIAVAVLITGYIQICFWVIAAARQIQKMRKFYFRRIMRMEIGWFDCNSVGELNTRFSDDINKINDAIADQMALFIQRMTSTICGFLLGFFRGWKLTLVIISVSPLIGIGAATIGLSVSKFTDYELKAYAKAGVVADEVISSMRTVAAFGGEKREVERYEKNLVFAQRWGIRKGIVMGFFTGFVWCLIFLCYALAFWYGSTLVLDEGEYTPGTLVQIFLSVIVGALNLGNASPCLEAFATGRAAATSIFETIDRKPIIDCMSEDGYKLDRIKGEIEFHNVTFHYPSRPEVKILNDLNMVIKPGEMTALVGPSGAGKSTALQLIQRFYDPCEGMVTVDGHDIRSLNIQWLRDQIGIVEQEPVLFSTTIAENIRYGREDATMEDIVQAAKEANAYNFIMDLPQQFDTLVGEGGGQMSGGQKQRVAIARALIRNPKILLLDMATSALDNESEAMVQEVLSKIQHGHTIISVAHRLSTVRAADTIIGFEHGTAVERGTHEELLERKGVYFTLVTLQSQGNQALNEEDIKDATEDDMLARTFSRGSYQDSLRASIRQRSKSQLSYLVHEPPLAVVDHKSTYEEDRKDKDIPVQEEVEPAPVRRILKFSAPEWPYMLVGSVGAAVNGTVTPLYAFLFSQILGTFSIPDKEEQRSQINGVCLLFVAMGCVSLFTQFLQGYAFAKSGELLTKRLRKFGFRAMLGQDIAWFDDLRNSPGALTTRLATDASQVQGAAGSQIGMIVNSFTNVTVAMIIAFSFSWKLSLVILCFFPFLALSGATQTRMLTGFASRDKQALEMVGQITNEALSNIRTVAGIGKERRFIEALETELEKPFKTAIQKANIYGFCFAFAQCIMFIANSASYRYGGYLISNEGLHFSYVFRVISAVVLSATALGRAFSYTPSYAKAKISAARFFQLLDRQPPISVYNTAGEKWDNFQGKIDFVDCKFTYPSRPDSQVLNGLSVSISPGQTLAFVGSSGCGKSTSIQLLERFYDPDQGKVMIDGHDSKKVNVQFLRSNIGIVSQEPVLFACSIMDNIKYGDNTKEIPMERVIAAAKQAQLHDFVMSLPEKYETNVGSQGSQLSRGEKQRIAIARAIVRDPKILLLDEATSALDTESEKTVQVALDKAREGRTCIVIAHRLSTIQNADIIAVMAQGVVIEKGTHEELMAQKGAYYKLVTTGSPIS

[20] = Cardiotoxicity in rat assessed as effect on histopathological changes measured up to 28 days during compound dosing; assay type: toxicity; settings: in vivo, 672 h
[21] = Cardiotoxicity in conscious telemetered Beagle dog; assay type: toxicity, Canis lupus familiaris
[22] = Half life in human at 60 to 1200 mg, po administered as single dose; assay type: ADME, organism-based; settings: in vivo
Cytochrome P450 [23] = experiment: Drug metabolism in human hepatocytes assessed as CYP450-mediated phase-2 glucuronidation/oxidation at 4 uM measured after 120 mins by LC-MS/MS analysis; assay type: ADME, cell-based, Hepatocyte; settings: 2 h
[24] = Oral bioavailability in rat at 2.5 umol/kg; assay type: ADME, organism-based; settings: in vivo
[25] = Cardiotoxicity in conscious telemetered Beagle dog assessed as effect on left ventricular parameters at 0.5 to 30 mg/kg administered as single iv infusion for 2 hrs measured up to 48 hrs post dose by telemetry; assay type: toxicity, organism-based, Canis lupus familiaris; settings: in vivo; method in brief: as §1
[26] = Cardiotoxicity in dog assessed as effect on histopathological changes measured up to 28 days during compound dosing; assay type: toxicity, Canis lupus familiaris; settings: in vivo, 672 h
[27] = Cardiotoxicity in conscious telemetered Beagle dog assessed as effect on arterial blood pressure at 0.5 to 30 mg/kg administered as single iv infusion for 2 hrs measured up to 48 hrs post dose by telemetry; assay type: toxicity, organism-based, Canis lupus familiaris; settings: in vivo; method in brief: as §1
[28] = Cardiotoxicity in conscious telemetered Beagle dog assessed as effect on body temperature at 0.5 to 30 mg/kg administered as single iv infusion for 2 hrs measured up to 48 hrs post dose by telemetry; assay type: toxicity, organism-based, Canis lupus familiaris; settings: in vivo; method in brief: as §1
[29] = Cardiotoxicity in rat assessed as effect on cardiac function measured up to 28 days during compound dosing; assay type: toxicity; settings: in vivo, 672 h

half-life [1]: 2.9 h | Drug metabolism (Cytochrome P450 [2]): Metabolite_Detected | Vd [3]: 1.3 L/kg | bioavailability [4]: 14% | clearance [5]: 10 mL/min/kg | bioavailability [6]: 65%
Structure (SMILES): Cc1cc(-c2ccc(C(=O)[C@@H]3CCCC[C@H]3C(=O)Nc3cnn(C)c3S(N)(=O)=O)cc2)[nH]n1

bioavailability [7]: 12% | Vd [8]: 0.4 L/kg | fIC50 [9]: 1.6 nM | Selectivity ratio (Homo sapiens [10]): > 100 | Drug metabolism (Cytochrome P450 [11]): Metabolite_Detected | Selectivity ratio (Homo sapiens [12]): > 100 | IC50 [13]: 0.0058 µM | half-life [14]: 7 h | Activity [15]: inactive | Activity [16]: inactive | clearance [17]: 2 mL/min/kg
Structure (SMILES): Cc1cc(-c2ccc(C(=O)[C@@H]3CCCC[C@H]3C(=O)Nc3cnn(C)c3C(=O)NOC(C)(C)C)cc2)[nH]n1
IC50 (HepG2): > 250 µM | IC50 (THP-1): > 250 µM

half-life [22]: 12 h | Drug metabolism (Cytochrome P450 [23]): Metabolite_Detected | bioavailability [24]: 14%
Structure (SMILES): Cc1cc(-c2ccc(C(=O)[C@@H]3CCCC[C@H]3C(=O)Nc3cnn4c3C(=O)NCC4)cc2)[nH]n1
Activity [18]: Non-Toxic | Activity [19]: Non-Toxic | IC50 (Bile salt export pump): 74 to 340 µM | Activity [20]: Non-Toxic | Activity [21]: Non-Toxic | Activity [25]: Non-Toxic | Activity [26]: Non-Toxic | Activity [27]: Non-Toxic | Activity [28]: Non-Toxic | Activity [29]: Non-Toxic
